Assay results as given in the EternaBench riboswitch data.

System: MS2 coat protein
Assay: apparent Kd, MS2 coat protein; higher = weaker binding; RNA-MaP array
Outline: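 Apparent Kd values come from the median of binding-curve fits to single clusters. To obtain them, designed RNAs transcribed on an Illumina sequencing chip from sequenced DNA templates were incubated at room temperature with fluorescently labeled MS2 coat protein at 1.5 nM to 3 μM, with or without input ligand, for 0.8–1.5 h at the lowest and 10–20 min at the highest concentrations. Designs measured on fewer than 10 clusters were excluded.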

[1] = designed as: ON switch for tryptophan, no ligand
[2] = ligand present: tryptophan, designed as: ON switch for tryptophan
[3] = designed as: ON switch for flavin mononucleotide, no ligand
[4] = ligand present: flavin mononucleotide, designed as: ON switch for flavin mononucleotide
[5] = designed as: OFF switch for flavin mononucleotide, no ligand
[6] = ligand present: flavin mononucleotide, designed as: OFF switch for flavin mononucleotide

Row | Sequence | apparent Kd [5] | apparent Kd [6] | also measured
1 | CCUCCUUGUACGGCCGCCACUGCAUCUCUGGAUACUCCGAUAAUACAUGAGGAUCACCCAUGUUACAGGACCGGGUAUAUAUUAC |  |  | apparent Kd [1]: 0.015 µM; apparent Kd [2]: 0.016 µM
2 | CCUGGAUCAGAUCUUAAAGGCGGUUCUGAUACCAGUCUUUUCCGAGACCCUUGGCAGCAGAACACAUGAGGAUCACCCAUGUAAA |  |  | apparent Kd (designed as: OFF switch for theophylline, no ligand): 0.0524 µM; apparent Kd (ligand present: theophylline, designed as: OFF switch for theophylline): 0.0466 µM
3 | CGAAGAAAACGGAAAUCAAUAACAUGAGGAUCACCCAUGUCUCAGGAUAUAAGAGAAGGAUGUAGUUAGAAGGGAGAGUUAUGU |  |  | apparent Kd [3]: 0.0547 µM; apparent Kd [4]: 0.0424 µM
4 | CGACCGCACGAGAAGGCUAGACAGCGGCGAUCUAGAGGAUAUCGACAUUCAACAUGAGGAUCACCCAUGUGAUUCCAACAAGCU | 0.0578 µM | 0.0696 µM | 
5 | CGACUAACGUGAGGAUAUAGUCCGGAAAGACAUUUUCGUCAAGACAUGAGGAUCACCCAUGUCCUCUAGAAGGCACUCGGAACA |  |  | apparent Kd [3]: 0.0451 µM; apparent Kd [4]: 0.0305 µM
6 | CGAGAAUAUACAGGAUAUGGCGGAACCCAUUACAUGAGGAUCACCCAUGUACCAUGGAAAAGAGUCCAGAAGGGUAGAAUCAAA |  |  | apparent Kd [3]: 0.0081 µM; apparent Kd [4]: 0.00619 µM
7 | CGCAAACUAGGAUAUACAGGGCGAAAACGUUUACUUGGAUAACAUGAGGAUCACCCAUGUAGAAGGAGUUCUUA | 0.0289 µM | 0.16 µM | 
8 | CGCAGCAUCUAGAAGGGCGAAUCAACAAUACAACUAGUGAACAUGAGGAUCACCCAUGUAAUGACGCAGGAUAUAGUAGCAAAG |  |  | apparent Kd [3]: 0.0265 µM; apparent Kd [4]: 0.0137 µM
9 | CGGGACAUGAGGAUCACCCAUGUACGAUCCCGAGGACCGGUACGGCCGCCACUCGCUAGCGUUGAGUCGCGACUUUCAUAACUAA |  |  | apparent Kd [1]: 0.0744 µM; apparent Kd [2]: 0.0433 µM
10 | CGGUGAUUCGUAGGAUAUGUAUGAAGCUAGAGAACAGAAGGACGUCGCUACAAAAUUCAAAAUUACAUGAGGAUCACCCAUGUA |  |  | apparent Kd [3]: 0.0252 µM; apparent Kd [4]: 0.0164 µM
11 | CGUAACCAAGGAUAUACAUGAGGAUCACCCAUGUAUCGGGUCGGUCUGGGUCCAAUAAGUAGAAGGUGGCUGAU | 0.0293 µM | 0.0397 µM | 
12 | CGUAUAGCAGGAUAUACAUGAGGAUCACCCAUGUUUUUCGUUGUGUGGUGCCAAGCGUGUAGAAGGGCUUCCUC | 0.0524 µM | 0.0568 µM | 
13 | CGUCAACAUGAGGAUCACCCAUGUUUCGAUACCAGUGACCCUCUCCACCCUUGGCAGCGAGCGCCCGCGCCUGAUAAAUCUUCUA |  |  | apparent Kd (designed as: ON switch for theophylline, no ligand): 0.0121 µM; apparent Kd (ligand present: theophylline, designed as: ON switch for theophylline): 0.0142 µM
14 | CGUCGAUAACCACAUGAGGAUCACCCAUGUAAUGUGGUGUGGAGAAGGUCGUGCUAGUUCUAUACGAAGGAUAUCCACGAAUCU | 0.124 µM | 0.0983 µM | 
15 | CGUUAAGGCGAGAAGGUGCCGUCCAACAUGAGGAUCACCCAUGUCGGUCGGUGAAUCAAGAGACGCAAGGAUAUCGACAUUAAC | 0.00301 µM | 0.00346 µM | 
16 | CUAAAUUACGCGUAGGAUAUAUUAAAGACUACAUGAGGAUCACCCAUGUCACUUAAACCACGAGAAUAGAAGGACGUAGAAAGAGA |  |  | apparent Kd [3]: 0.00877 µM; apparent Kd [4]: 0.00906 µM
17 | CUAAGAGUUACGGCCGCCACUAGUUGGGAUCCGCCCGUAAAAUCACAUGAGGAUCACCCAUGUCCUAGGACCGGGUAAUCGCAUU |  |  | apparent Kd [1]: 0.265 µM; apparent Kd [2]: 0.142 µM
18 | CUAGAACAUGAGGAUCACCCAUGUCAGGAUAUUCUUGGAUGCAUCCAAGCGAAAACAAGAAGAAGGGACGUAUA | 0.0108 µM | 0.0104 µM | 
19 | CUCUAAUAAUAUUUCAACAUGAGGAUCACCCAUGUAAUCAGCAAGGAUAUGGUCUUGAUAAGAACCCAGAAGGUGCAUAUAGAU |  |  | apparent Kd [3]: 0.0227 µM; apparent Kd [4]: 0.0149 µM
20 | CUCUGCUACCGGACUGGUUGGACAUGAGGAUCACCCAUGUACGAGGAUAUACGAAGAAGAACCAGGUAGAAGGCGUUUGGGUAC | 0.0144 µM | 0.0281 µM | 
21 | CUGUGCGAACAGAAGGUGGCGUGUUAUCGGGACCAAGGAUAUGUUUACUAUUGUGACAAUUCACAUGAGGAUCACCCAUGUACA | 0.0217 µM | 0.0153 µM | 

Row | Sequence | apparent Kd [5] | apparent Kd [6] | also measured
22 | CUUAGGUGAGGAUAUCCUGAAUGGGUCGCUACCAGCCGUUCGGAGAAGGCACAUGAGGAUCACCCAUGUUUUGA | 0.0346 µM | 0.0255 µM | 
23 | CUUCAACAUGAGGAUCACCCAUGUAAGGAUAUCUGCCUCACAGCACCAAAGUGCGGGAAGAGAAGGUACGUAGU | 0.0154 µM | 0.0145 µM | 
24 | CUUGUAACCUAAGGAUAUGAUUAGGGCAUCACAUGAGGAUCACCCAUGUGGCGUGAUCCGAGCCUUCAGAAGGUAGGGGAGCAU | 0.475 µM | 0.479 µM | 
25 | CUUUACAUAUGUAUGUGGGUUACAUGAGGAUCACCCAUGUGAAGAAGGCUCACCUCAAGCGCAAGAGAGGAUAUUCACGGGUCC | 0.0608 µM | 0.104 µM | 
26 | GAACCUAUAGGAUAUACAUGAGGAUCACCCAUGUAGCCAUCUAUUCGUGGGACUAGGUGUAGAAGGAUAGCAAA | 0.0127 µM | 0.0118 µM | 
27 | GAAGCGUGAGCAGGAUAUUUAGACAUGAGGAUCACCCAUGUGUGCUAACUAGAAUGCAGGUUUUUAAAGAAGGGCUCCUAGAUU |  |  | apparent Kd [3]: 0.0114 µM; apparent Kd [4]: 0.00711 µM
28 | GACACCCAAGGAUAUCAAUGAAUCAACAUGAGGAUCACCCAUGUCGUCACCAGAUUAAACUGAGAAGGAGGAGAAA | 0.0114 µM | 0.00975 µM | 
29 | GACCCACAUGAGGAUCACCCAUGUCAGGAUAUCCGAUCGUCAAAGACCCAAAUAAUUAGGAGAAGGGACAUUAA | 0.015 µM | 0.0154 µM | 
30 | GAGAGGCGCUAGAAGGCACGCGUUCGGAUUGAGUGAGGAUAUAGUCCUCUGCCACAUGAGGAUCACCCAUGUAGUUUGAUAGAG |  |  | apparent Kd [3]: 0.00628 µM; apparent Kd [4]: 0.00612 µM
31 | GAGCACUUAGGAUAUUGGUUGACACACAUGAGGAUCACCCAUGUGAUUCCUGCCUUUAACCAAGAAGGAAGAGUAU | 0.0147 µM | 0.0135 µM | 
32 | GAUACGCAGUCGGCCGCCACUUGCUAAGGUGACAAACCAAAACAUGAGGAUCACCCAUGUCUGAUAAGGACCGGGACCACCAUGG |  |  | apparent Kd [1]: 0.0795 µM; apparent Kd [2]: 0.0811 µM
33 | GAUCUAUCAGGAUAUAAGGCCUUGAACAUGAGGAUCACCCAUGUCCUCUUGGUUGCCGCGUUAGAAGGGAUGUGUU | 0.202 µM | 0.171 µM | 
34 | GAUUACGGUCUAGGAUAUUGAUUGGCACAUGAGGAUCACCCAUGUCUGUGAGAUCAGCAUACAAGCAAGAAGGAGAUGCGGUCU | 0.0106 µM | 0.0109 µM | 
35 | GAUUUGUGAGGAUAUCAUUAGAAACAAGUAUGAGGCGAAAGUGAGAAGGCACAUGAGGAUCACCCAUGUUGGAA | 0.015 µM | 0.0157 µM | 
36 | GCAGGCGAAGGAUAUACAUGAGGAUCACCCAUGUGUCAAACAAUAAUACCACUCAACUGUAGAAGGUCGGGCGA | 0.0139 µM | 0.0114 µM | 
37 | GCAUCAUGAACGGCCGCCACUAAGGAAUGAGCGGCUCUUGCGAUACAUGAGGAUCACCCAUGUCUUAGGACCGGGUUCAUUGUCA |  |  | apparent Kd [1]: 0.234 µM; apparent Kd [2]: 0.127 µM
38 | GCCUAGGGUCAAGGAUAUCACCCAGUGGUCCGUACAUGAGGAUCACCCAUGUCACCGGGAACGGGUGAGAAGGUGAAAAGUCGA |  |  | apparent Kd [3]: 0.0139 µM; apparent Kd [4]: 0.00993 µM
39 | GCGGGACUGUAGAAGGGUUAUCCUUAAGGUCUGAUCACAUGAGGAUCACCCAUGUAACGGGUGGAACAGGAUAUACCAGAUCGC | 0.042 µM | 0.0484 µM | 
40 | GCGUGGUAAGGAUAUGUGUACGUCCGGUAGUAUAGCGUACAACAGAAGGUACAUGAGGAUCACCCAUGUGUCCG | 0.00703 µM | 0.00794 µM | 
41 | GCUACACAGGACCGUACUAAGGAUUCGCCUCGAGGACCGGUACGGCCGCCACUCGUUGCGCGACAUGAGGAUCACCCAUGUGUUC |  |  | apparent Kd (designed as: OFF switch for tryptophan, no ligand): 0.046 µM; apparent Kd (ligand present: tryptophan, designed as: OFF switch for tryptophan): 0.0367 µM
42 | GCUACACAUGAGGAUCACCCAUGUAUGCAUAGACGAGGAUAUAGACCACCUCCCGGGAUACUAGAAGGCGUGAUAU |  |  | apparent Kd [3]: 0.0193 µM; apparent Kd [4]: 0.0103 µM
